Values after ≈ are worked out from the molar mass of the structure shown.
Assays:
[1] = Inhibition of human mitochondrial ribosome Mit 13 A1555G mutant hybridized with Mycobacterium smegmatis ribosome assessed as inhibition of translation activity using Firefly luciferase mRNA reporter based luminescence analysis
Procedure, shortened: (§1)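 Cell-free ribosomal translation inhibition with IC50 reported in μM. Values were determined in duplicate or more, except for a few compounds in the mitochondrial hybrid assays, where limited material allowed fewer runs.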

Staphylococcus aureus = experiment: Antibacterial activity against methicillin-resistant Staphylococcus aureus AG038; assay type: functional
Klebsiella pneumoniae = experiment: Antibacterial activity against Klebsiella pneumoniae AG215; assay type: functional
[2] = Selectivity ratio of IC50 for inhibition of human cytoplasmic ribosome Cyt 14 hybridized with Mycobacterium smegmatis ribosomes to IC50 for inhibition of Mycobacterium smegmatis wild type ribosomes
Enterobacter cloacae = experiment: Antibacterial activity against Enterobacter cloacae AG290; assay type: functional
[3] = Selectivity ratio of IC50 for inhibition of human mitochondrial ribosome Mit 13 A1555G mutant hybridized with Mycobacterium smegmatis ribosomes to IC50 for inhibition of Mycobacterium smegmatis wild type ribosomes
Bacterial 70S ribosome = experiment: Inhibition of Mycobacterium smegmatis wild type ribosomes assessed as inhibition of translation activity using Firefly luciferase mRNA reporter based luminescence analysis; assay type: subcellular, Mycolicibacterium smegmatis; procedure, shortened: as §1
[4] = Inhibition of human mitochondrial ribosome Mit 13 hybridized with Mycobacterium smegmatis ribosome assessed as inhibition of translation activity using Firefly luciferase mRNA reporter based luminescence analysis
Procedure, shortened: (§2)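 Cell-free ribosomal translation assay. IC50 reported in μM ± STD, determined in duplicate or more, with fewer replicates for a few compounds where material was limited.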

Escherichia coli = experiment: Antibacterial activity against Escherichia coli AG001; assay type: functional
[5] = Inhibition of human cytoplasmic ribosome Cyt 14 hybridized with Mycobacterium smegmatis ribosome assessed as inhibition of translation activity using Firefly luciferase mRNA reporter based luminescence analysis; procedure, shortened: as §2
Acinetobacter baumannii = experiment: Antibacterial activity against Acinetobacter baumannii AG225; assay type: functional
[6] = Selectivity ratio of IC50 for inhibition of human mitochondrial ribosome Mit 13 hybridized with Mycobacterium smegmatis ribosome to IC50 for inhibition of Mycobacterium smegmatis wild type ribosomes
Pseudomonas aeruginosa = experiment: Antibacterial activity against Pseudomonas aeruginosa AG031; assay type: functional

| Structure (SMILES) | IC50 [1] [µM] | MIC (Staphylococcus aureus) [µg/mL] | MIC (Klebsiella pneumoniae) [µg/mL] | Ratio IC50 [2] | MIC (Enterobacter cloacae) [µg/mL] | Ratio IC50 [3] | IC50 (Bacterial 70S ribosome) [µM] | IC50 [4] [µM] | MIC (Escherichia coli) [µg/mL] | IC50 [5] [µM] | MIC (Acinetobacter baumannii) [µg/mL] | Ratio IC50 [6] | MIC (Pseudomonas aeruginosa) [µg/mL] |
| --- | --- | --- | --- | --- | --- | --- | --- | --- | --- | --- | --- | --- | --- |
| NC[C@@H]1O[C@H](O[C@H]2[C@@H](O)[C@H](O[C@@H]3[C@@H](O)[C@H](N)C[C@H](N)[C@H]3O[C@H]3O[C@H]4[C@@H](OC[C@H]4O)[C@H](O)[C@H]3N)O[C@@H]2CO)[C@H](N)[C@@H](O)[C@@H]1O | 117 | 8 (≈ 12.7 µM) | 4 (≈ 6.37 µM) | 1380 | 8 (≈ 12.7 µM) | 585 | 0.2 | 131 | 16 (≈ 25.5 µM) | 276 | 8 (≈ 12.7 µM) | 655 | > 64 |
| NC[C@@H]1O[C@H](O[C@H]2[C@@H](O)[C@H](O[C@@H]3[C@@H](O)[C@H](N)C[C@H](N)[C@H]3O[C@H]3O[C@H]4[C@@H](OC[C@@H]4O)[C@H](O)[C@H]3N)O[C@@H]2CO)[C@H](N)[C@@H](O)[C@@H]1O |  | 16 (≈ 25.5 µM) | 16 (≈ 25.5 µM) | 250 | 32 (≈ 51 µM) |  | 0.13 | 151 | 32 (≈ 51 µM) | 40 | 32 (≈ 51 µM) | 943 | > 128 |
| NC[C@@H]1O[C@H](O[C@H]2[C@@H](O)[C@H](O[C@@H]3[C@@H](O)[C@H](N)C[C@H](N)[C@H]3O[C@H]3O[C@H](CO)[C@@H](O)[C@H](O)[C@H]3N)O[C@@H]2CO)[C@H](N)[C@@H](O)[C@@H]1O [PAROMOMYCIN] | 12 | 2 (≈ 3.25 µM) | 1 (≈ 1.62 µM) | 1120 | 2 (≈ 3.25 µM) | 364 | 0.033 | 131 | 2 (≈ 3.25 µM) | 37 | 2 (≈ 3.25 µM) | 3970 | > 128 |
| NC[C@@H]1O[C@H](O[C@H]2[C@@H](O)[C@H](O[C@@H]3[C@@H](O)[C@H](N)C[C@H](N)[C@H]3O[C@H]3O[C@H]4[C@@H](OCCC[C@@H]4O)[C@H](O)[C@H]3N)O[C@@H]2CO)[C@H](N)[C@@H](O)[C@@H]1O | 42 | 2 (≈ 3.05 µM) | 2 (≈ 3.05 µM) | 789 | 2 (≈ 3.05 µM) | 592 | 0.071 | 243 | 4 (≈ 6.1 µM) | 56 | 4 (≈ 6.1 µM) | 3420 | 64 (≈ 97.6 µM) |
| NC[C@@H]1O[C@H](O[C@H]2[C@@H](O)[C@H](O[C@@H]3[C@@H](O)[C@H](N)C[C@H](N)[C@H]3O[C@H]3O[C@H]4[C@@H](OCCC[C@H]4O)[C@H](O)[C@H]3N)O[C@@H]2CO)[C@H](N)[C@@H](O)[C@@H]1O | 545 | 32 (≈ 48.8 µM) | 32 (≈ 48.8 µM) |  | 32 (≈ 48.8 µM) | 363 | 1.5 | 514 | 64 (≈ 97.6 µM) |  | 32 (≈ 48.8 µM) | 342 | > 128 |
| C[C@@H]1C[C@H](O)[C@H]2O[C@H](O[C@H]3[C@H](O[C@@H]4O[C@H](CO)[C@@H](O[C@H]5O[C@@H](CN)[C@@H](O)[C@H](O)[C@H]5N)[C@H]4O)[C@@H](O)[C@H](N)C[C@@H]3N)[C@H](N)[C@@H](O)[C@@H]2O1 | 20 | 4 (≈ 6.1 µM) | 2 (≈ 3.05 µM) | 540 | 2 (≈ 3.05 µM) | 317 | 0.063 | 250 | 4 (≈ 6.1 µM) | 34 | 4 (≈ 6.1 µM) | 3970 | 32 (≈ 48.8 µM) |
| NC[C@@H]1O[C@H](O[C@H]2[C@@H](O)[C@H](O[C@@H]3[C@@H](O)[C@H](N)C[C@H](N)[C@H]3O[C@H]3O[C@H]4[C@@H](OCC[C@H]4O)[C@H](O)[C@H]3N)O[C@@H]2CO)[C@H](N)[C@@H](O)[C@@H]1O | 602 | 32 (≈ 49.9 µM) | 64 (≈ 99.7 µM) | 169 | 64 (≈ 99.7 µM) | 182 | 3.3 | 554 | 128 (≈ 199 µM) | 557 | 64 (≈ 99.7 µM) | 168 | > 128 |
| C[C@@H]1C[C@@H](O)[C@H]2O[C@H](O[C@H]3[C@H](O[C@@H]4O[C@H](CO)[C@@H](O[C@H]5O[C@@H](CN)[C@@H](O)[C@H](O)[C@H]5N)[C@H]4O)[C@@H](O)[C@H](N)C[C@@H]3N)[C@H](N)[C@@H](O)[C@@H]2O1 | 327 | 32 (≈ 48.8 µM) | 16 (≈ 24.4 µM) | 299 | 32 (≈ 48.8 µM) | 367 | 0.89 | 372 | 32 (≈ 48.8 µM) | 266 | 32 (≈ 48.8 µM) | 418 | > 128 |
| NC[C@@H]1O[C@H](O[C@H]2[C@@H](O)[C@H](O[C@@H]3[C@@H](O)[C@H](N)C[C@H](N)[C@H]3O[C@H]3O[C@H]4[C@@H](OCC[C@@H]4O)[C@H](O)[C@H]3N)O[C@@H]2CO)[C@H](N)[C@@H](O)[C@@H]1O | 132 | 2 (≈ 3.12 µM) | 4 (≈ 6.23 µM) | 1000 | 4 (≈ 6.23 µM) | 1100 | 0.12 | 231 | 8 (≈ 12.5 µM) | 120 | 8 (≈ 12.5 µM) | 1920 | > 128 |

— ChEMBL document CHEMBL5136970, “Influence of ring size in conformationally restricted ring I analogs of paromomycin on antiribosomal and antibacterial activity” (RSC Med Chem, 2021)
